In ChEMBL document CHEMBL1122666, “Bile acids with a cyclopropyl-containing side chain. 1. Preparation and properties of 3 alpha, 7 beta-dihydroxy-22,23-methylene-5 beta-cholan-24-oic acid” (J Med Chem, 1984):
In brackets after ≈: the same amount, converted by molar mass.

Experiments:
Rattus norvegicus [1] = organism: Rattus norvegicus; assay: Compound was evaluated for Cholesterol secretion; format: functional
How it was run: (§1)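 Male Sprague–Dawley rats (300-330 g) were anesthetized with ethyl carbamate and the bile was collected. Bile acids were given i.v. as sodium salts via the femoral vein at 50 mg per animal, five rats per group, and bile was sampled at 15-min intervals. Flow volume and bile acid, cholesterol and phospholipid concentrations were measured by enzymatic assays. Controls were five rats; values are mean ± SD.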

Rattus norvegicus [2] = organism: Rattus norvegicus; assay: Compound was evaluated for Bile flow; format: functional; how it was run: as §1
[3] = Compound was evaluated for physico-chemical property of Critical micellar concentration (CMC); format: ADME
How it was run: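 For the CMC, sodium salt solutions from 0.1 to 100 mmol were adjusted to pH 8.00 with NaOH and rotated for 1 day at room temperature in the dark with excess Azulene or Orange OT dye. After 0.22-µm filtration, absorbance was read at 580 or 490 nm and plotted against bile salt concentration. Values are mean ± SD of five determinations.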

Rattus norvegicus [4] = organism: Rattus norvegicus; assay: Compound was evaluated for Bile acid secretion; format: functional; how it was run: as §1
[5] = Compound was evaluated for physico-chemical property of Water solubility (bile acid) at 25 degree C; format: ADME
How it was run: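 For solubility, solutions were held for 1 month, filtered through 0.22 µm, and methanol was added to prevent crystallization. Dissolved bile acid was quantified enzymatically with 3α-hydroxysteroid dehydrogenase.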

Rattus norvegicus [6] = organism: Rattus norvegicus; assay: Compound was evaluated for Percent hepatic uptake; format: functional
How it was run: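 Single-pass isolated perfused rat liver; perfusate Krebs-Ringer bicarbonate pH 7.4 with glucose and 3% w/v fatty-acid-free bovine serum albumin, Evans blue (1 mg/g liver) as flow/recovery marker. 200 μL of 10-µmol/L bile acid injected; outflow collected at 10-s intervals, bile acid measured enzymatically (3α-hydroxysteroid dehydrogenase), Evans blue at 610 nm. Outflow corrected for Evans blue; uptake = 100% − outflow.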

[7] = Compound was evaluated for physico-chemical property of Constant, pKa; format: physicochemical
Rattus norvegicus [8] = organism: Rattus norvegicus; assay: Compound was evaluated for Phospholipid secretion; format: functional; how it was run: as §1
[9] = biological target: Serum albumin (Homo sapiens) (UniProt P02768); assay: Compound was evaluated for Albumin affinity constant

Compound	Secretion (Rattus norvegicus [1]) [µM/h/kg]	Bile flow (Rattus norvegicus [2]) [mL/h]	CMC [3] [mM]	Secretion (Rattus norvegicus [4]) [µM/h/kg]	solubility [5] [µM]	Intake (Rattus norvegicus [6]) [%]	pKa [7]	Secretion (Rattus norvegicus [8]) [µM/h/kg]	Affinity constant [9]
C[C@H](CCC(=O)O)[C@H]1CC[C@H]2[C@@H]3[C@@H](O)C[C@@H]4C[C@H](O)CC[C@]4(C)[C@H]3CC[C@]12C [URSODIOL]	2.12	1.08	19	98	9 (≈ 3.53 µg/mL)	50	5.08	6.47	–
CC(C1CC1C(=O)O)C1CC[C@H]2[C@@H]3[C@@H](O)CC4C[C@H](O)CCC4(C)[C@H]3CCC12C (some centres not stated)	2.7	1.68	15.5	97	11.8 (≈ 4.77 µg/mL)	46	5.01	9.5	68000 l M-1
